Source: PubChem
Ins promoter up = MIN6 insulin promoter up-regulation; MIN6 insulin promoter-GFP reporter, high-content imaging; active compounds read high; actives 0.3% (n = 190,000); z-score at 5 µM;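 active means z-score above 3 at 5 µM with at least 500 cells counted in the well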
NPY2 pot ag = potentiators or agonists of human neuropeptide Y receptor Y2; P49146; actives 0.45% (n = 220,000); activation, % at 3.6 µM; cells expressing NPY-Y2, potentiator/agonist read-out; in the data active means activation above about 27%;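 further: cells stimulated with NPY near EC25 plus isoproterenol at EC100; 0% = vehicle plus submaximal agonist and 100% = vehicle plus saturating agonist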
Target sequence (P49146 whole entry, looked up): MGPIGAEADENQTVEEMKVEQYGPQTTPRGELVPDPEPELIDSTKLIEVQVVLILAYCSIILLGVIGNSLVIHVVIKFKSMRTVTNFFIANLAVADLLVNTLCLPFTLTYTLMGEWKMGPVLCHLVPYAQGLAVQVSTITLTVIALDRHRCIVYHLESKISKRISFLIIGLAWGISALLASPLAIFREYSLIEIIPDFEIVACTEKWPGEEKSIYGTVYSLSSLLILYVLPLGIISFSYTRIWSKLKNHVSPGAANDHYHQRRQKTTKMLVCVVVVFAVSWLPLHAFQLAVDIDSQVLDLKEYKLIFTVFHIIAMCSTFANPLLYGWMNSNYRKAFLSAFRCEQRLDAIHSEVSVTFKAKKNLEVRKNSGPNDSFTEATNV
INS promoter inh = TRM-6 insulin promoter activity inhibition; TRM-6 cells (human fetal islet line), insulin promoter-eGFP reporter, imaging; reporter expression induced with tamoxifen; inhibition, % at 2 µM; actives 0.9% (n = 130,000); AID 1273;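 active means inhibition above the mean plus 3 SD, with well images judged a real hit on visual review, cut at about 60% in these data, passing the limit was not always enough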
NPY1 pot ag = human NPY-Y1 potentiation or agonism, primary screen | NPY-Y1 expressing cells, potentiator/agonist activation | activation, % at 3.6 µM | AID 1304 | P25929 | actives 0.37% (n = 220,000); in the data active means activation above about 33%, passing the limit was not always enough;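 further: cells stimulated with NPY at EC10 then isoproterenol at EC100; 0% = low agonist plus stimulus and 100% = saturating agonist plus stimulus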
Target sequence (P25929 whole entry, looked up): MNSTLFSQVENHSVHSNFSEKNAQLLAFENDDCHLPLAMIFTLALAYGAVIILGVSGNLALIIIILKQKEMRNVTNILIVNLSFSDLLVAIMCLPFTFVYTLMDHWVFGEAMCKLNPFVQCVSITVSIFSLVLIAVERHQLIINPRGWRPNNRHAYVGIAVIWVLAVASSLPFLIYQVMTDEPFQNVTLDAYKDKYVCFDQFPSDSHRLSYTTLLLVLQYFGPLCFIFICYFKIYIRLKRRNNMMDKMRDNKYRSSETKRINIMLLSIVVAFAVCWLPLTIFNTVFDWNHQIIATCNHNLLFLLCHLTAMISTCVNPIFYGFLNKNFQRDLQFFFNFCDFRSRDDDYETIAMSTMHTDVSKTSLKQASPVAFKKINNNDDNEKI
NPY Y1 blocker = antagonists of human neuropeptide Y receptor Y1; P25929; HEK293-CNG Y1 cells, membrane potential fluorescence; NPY at EC95, then isoproterenol; inhibition, % at 3.6 µM; actives 1% (n = 200,000); AID 1040;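 active means inhibition above the campaign mean inhibition of all tested compounds plus 3 SD, cut at about 20% in these data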;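 further: 0% = DMSO wells given NPY plus isoproterenol and 100% = isoproterenol alone without NPY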
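material = HEK293 cells with Y1 receptor plus CNG channel | also added = NPY 25 nM then isoproterenol 1 µM plus Ro 20-1724 25 µM | schedule = dye 3 h, compound 60 min room temperature, stimulation 45 min | measured by = membrane potential fluorescence | benchmarks = high control isoproterenol alone, low control NPY with isoproterenol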
NPY-Y2 antag = antagonists of human neuropeptide Y receptor Y2. inhibition, % at 2.7 µM. actives 0.99% (n = 140,000). NPY-Y2 expressing cells, antagonist mode; in the data active means inhibition above about 17%;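 further: 0% = vehicle with agonist challenge and 100% = reference antagonist with challenge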
NPY-Y1 pot conf = confirmation of human NPY-Y1 receptor potentiators or agonists; cell-based NPY-Y1 potentiator/agonist assay; shares compounds with NPY1 pot ag; actives 20% (n = 280); activation, % at 3.6 µM; AID 1546;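 further: cells challenged with NPY at its EC10 plus isoproterenol stimulus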
NPY-Y2 counter = potentiates or activates NPY-Y2, counter-screen for NPY-Y1 hits | shares compounds with NPY1 pot ag | HEK293-CNG cells, membrane-potential fluorescence (FLIPR), 1536-well | activation, % at 3.6 µM | actives 20% (n = 280); in the data active means activation above about 33%
NPY-Y1 ag = activates human NPY-Y1, counter-screen for NPY-Y1 potentiators; shares compounds with NPY1 pot ag; HEK293 Y1-CNGC, membrane potential fluorescence, agonist mode; activation, % at 3.6 µM; actives 50% (n = 280); AID 1697;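 active means percent activation above the mean of DMSO-only control wells plus 3 SD of those wells, cut at about 18% in these data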;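 further: cells challenged with isoproterenol plus Ro 20-1724 with no NPY in test wells; Y1 agonism lowers isoproterenol-driven cAMP and reduces probe fluorescence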
NPY-Y2 ag = human NPY-Y2 agonism as NPY-Y1 counter-screen | shares compounds with NPY1 pot ag | HEK293 Y2-CNGC, membrane potential fluorescence, agonist mode | activation, % at 3.6 µM | actives 67% (n = 280);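 active means activation above the solvent-only control wells' mean plus 3 SD, cut at about 11% in these data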;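 further: 0% = DMSO with isoproterenol and 100% = 40 nM NPY maximal response; agonism lowers cAMP so well fluorescence drops in active wells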
CNGC counter = CNG channel inhibition, counter-screen for NPY-Y1 potentiators; shares compounds with NPY1 pot ag; HEK293-CNG parental, isoproterenol cAMP, membrane potential fluorescence; inhibition, % at 3.6 µM; actives 42% (n = 280);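 active means inhibition above the mean of stimulated solvent-only control wells plus 3 SD, cut at about 22% in these data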;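 further: 0% = isoproterenol-stimulated DMSO wells and 100% = unstimulated DMSO wells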
NPY-Y2 pot conf = human NPY-Y2 potentiation or agonism, confirmation | activation, % at 3.6 µM | shares compounds with NPY2 pot ag | cell-based NPY-Y2 potentiator/agonist assay | AID 1539 | actives 20% (n = 450); in the data active means activation above about 33%
NPY-Y1 potentiator = NPY-Y1 potentiation or agonism as NPY-Y2 counter-screen; shares compounds with NPY2 pot ag; AID 1651; activation, % at 3.6 µM; actives 20% (n = 450); Y1 HEK293-CNG cells, membrane potential fluorescence;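 further: cells stimulated with submaximal NPY then isoproterenol with phosphodiesterase inhibitor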
NPY-Y1 agonist 2 = human NPY-Y1 agonism as NPY-Y2 potentiator counter-screen. shares compounds with NPY2 pot ag. HEK293 Y1-CNGC, membrane potential fluorescence. activation, % at 3.6 µM. actives 37% (n = 450);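 active means activation above the mean of DMSO-only control wells plus 3 SD, cut at about 18% in these data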;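 further: cells stimulated with 1 µM isoproterenol plus the PDE inhibitor Ro 20-1724; 0% = isoproterenol with DMSO and no NPY and 100% = 40 nM NPY; Y1 agonists lower the membrane potential dye signal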
CNGC inhibitor = blocks CNG channel activity, counter-screen for NPY-Y2 potentiators. shares compounds with NPY2 pot ag. HEK293-CNG parental, isoproterenol cAMP, membrane potential fluorescence. inhibition, % at 3.6 µM. actives 32% (n = 450);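 active means inhibition above the control-well mean plus 3 SD of those wells, cut at about 22% in these data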;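 further: 0% = DMSO with isoproterenol and 100% = DMSO without isoproterenol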
Y2 agonist ctr = counter-screen for NPY-Y2 potentiators: agonists of human NPY-Y2 | shares compounds with NPY2 pot ag | HEK293 Y2/CNGC cells, membrane potential fluorescence, agonist mode | activation, % at 3.6 µM | actives 56% (n = 450);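 active means activation above the mean of solvent-only control wells plus 3 SD, cut at about 10% in these data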;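 further: cells stimulated by isoproterenol with no NPY added so direct agonism is tested; 0% = DMSO with isoproterenol alone and 100% = NPY at EC100 plus isoproterenol; agonism lowers probe fluorescence through less cAMP and CNG channel opening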
Numbers without * were called inactive; . = no result shown. Sampled rows, rich in hits. Any-hit rate of the full collection: about 2.5%. Unless noted, no stated cut-off is given here; in the data, active means activation above about 45%; inactive means the rest.

SMILES	Ins promoter up	NPY2 pot ag	INS promoter inh	NPY1 pot ag	NPY Y1 blocker	NPY-Y2 antag	NPY-Y2 pot conf	NPY-Y1 potentiator	NPY-Y1 agonist 2	CNGC inhibitor	Y2 agonist ctr	others
CC(NC(N)=O)C(=O)OCC(=O)c1ccc(-c2ccccc2)cc1 (configuration not stated)	0.19	-4	38	5	2	.	.	.	.	.	.
O=C(CCc1ccccc1O)N/N=C/c1ccc(Sc2cccc3cccnc23)o1	.	37*	54	39	3	-1	19	36	34*	22*	22*
CCC(C)C(NC(=O)c1ccc(Cl)cc1Cl)C(=O)O (configuration not stated)	0.64	8	50	-1	8	4	.	.	.	.	.
CNC[C@H](O)c1ccc(O)c(O)c1	.	60*	-43	61	-3	1	59*	48*	71*	58*	49*
Cc1ccc(S(=O)(=O)N(CC(=O)O)Cc2ccccc2F)cc1	0.07	5	-31	-12	-1	6	.	.	.	.	.
Nc1c(-c2cccc(Cl)c2)cnn1-c1cccc(C(F)(F)F)c1	0.95	42*	.	36	2	1	61*	68*	61*	47*	74*
CC(C)(C)c1nc(SCC(=O)c2ccccc2)c2ccccc2n1	-1.5	14	.	-18	-2	.	.	.	.	.	.
COc1ccc(Oc2ccc(/C=C/C(=O)c3ccc(O)cc3)cc2[N+](=O)[O-])cc1	-0.23	38*	38	19	-4	2	16	34	23*	20	11*
COc1ccc(NC(=S)N/N=C/c2cccn2Cc2ccc(F)cc2)cc1	-0.41	42*	.	20	2	.	17	7	-2	2	5
Cc1ccc(Cl)cc1N1CCN(C(c2cccnc2)c2nnnn2C2CCCCC2)CC1 (configuration not stated)	-0.4	7	-87	10	-1	1	.	.	.	.	.
CCOn1c(=O)c(-c2cccs2)[n+]([O-])c2ccccc21	.	-3	29	-5	10	8	.	.	.	.	.
O=[N+]([O-])c1cc(C(F)(F)F)cc([N+](=O)[O-])c1NCCNC(=S)Nc1ccc(Cl)c(Cl)c1	-0.35	102*	.	2	.	.	34*	24	18*	20	47*
Oc1ccccc1-c1nc(NCC2CCCO2)c2ccccc2n1 (configuration not stated)	0.02	41*	.	22	-4	-1	37*	24	17	24*	19*
Cc1ccc(S(=O)(=O)N(CC(=O)N2CCC(C)CC2)Cc2ccccc2F)cc1	-0.25	20	23	79*	3	1	.	.	.	.	.	NPY-Y1 pot conf=-5;NPY-Y2 counter=0;NPY-Y1 ag=-10;NPY-Y2 ag=-6;CNGC counter=1
Cc1cc2c(cc1C)N(C(=O)CSC1=NCCS1)C(C)(C)c1ssc(=S)c1-2	-0.8	42*	8	28	-9	-5	23	29	24*	11	29*
O=C1CC(c2cccc(Br)c2)C2=C(COC2=O)N1 (configuration not stated)	0.25	-1	.	5	-2	.	.	.	.	.	.
Cc1cccc(C)c1OCC(O)CNC(C)(C)C (configuration not stated)	0.45	41*	17	19	3	1	12	13	9	12	13*
CC(=O)Nc1ccc([C@H]2[C@H](C)CC[C@H]3C(=O)N4[C@@H](CC[C@@H](C)[C@@H]4c4ccc(NC(C)=O)cc4)C(=O)N32)cc1	0.53	11	24	12	-1	-1	.	.	.	.	.
CCC(=Nc1ccccc1)C1=C(O)CCCC1=O	-0.16	-18	.	16	.	.	.	.	.	.	.
C[C@H](NC(=O)c1ccccc1Cl)C(=O)OCC(=O)N1CC2(C)CC1CC(C)(C)C2 (some centres not stated)	2.1	10	.	-9	13	0	.	.	.	.	.
COc1ccc2c(c1)-c1c(ssc1=S)C(C)(C)N2C(=O)CSC1=NCCS1	-1.6	43*	60	51	-9	-8	26	28	23*	23*	20*
CCN1CCN(c2nc3ccccc3nc2C(C#N)C(=O)OCc2ccccc2)CC1 (configuration not stated)	-1.8	20	-17	40*	-3	7	.	.	.	.	.	NPY-Y1 pot conf=62*;NPY-Y2 counter=47*;NPY-Y1 ag=41*;NPY-Y2 ag=54*;CNGC counter=53*
COc1cc2nc(NCC3CCCO3)n3nc(-c4cccnc4)nc3c2cc1OC (configuration not stated)	-0.6	65*	.	15	3	-2	-1	8	1	4	9
c1ccc(-c2nc(-c3cccs3)[nH]c2-c2ccccc2)cc1	-0.54	41*	50	37	-9	-2	28	46*	27*	26*	28*
Cc1c([N+](=O)[O-])c(C(=O)Sc2ccc(Br)cc2)nn1C	-0.01	44*	.	43	.	.	9	15	1	5	16*
O=C(NCc1cccc(Cl)c1)c1cc(COc2ccc3ncccc3c2)on1	-2.3	37*	.	3	0	.	-2	-29	-10	-5	-1
CCOc1cccc2sc(Nc3nc4ccc(NC(C)=O)cc4s3)nc12	0.38	2	-21	3	0	-1	.	.	.	.	.
c1ccc(-c2cc(-c3nc4ccccc4[nH]3)c3ccccc3n2)cc1	0.04	-17	22	-10	4	9	.	.	.	.	.
